Published values gathered from unrelated publications.
Compare with care: the assays were run in different laboratories. Converted amounts (≈) assume the structure as drawn.

`O=C(c1ccc(F)cc1)c1c[nH]c2ncc(-c3ccc(N4CCNCC4)cc3)cc12` has a viability of 89.1% (A549; cell growth or viability, MTT; 10 µM, 48 h).
`C[C@]12C=CC(=O)C[C@@H]1CC[C@@H]1[C@@H]2C(=O)C[C@@]2(C)[C@H]1CC[C@]2(C)O` gave an IC50 of over 30 µM (NIH3T3; cell growth or viability, MTT; 24 h).
With `C[C@@H]1[C@H](O)[C@@H](C)/C=C/C=C/C=C/C=C/C=C/C=C/C=C/[C@H](O[C@@H]2O[C@H](C)[C@@H](O)[C@H](N)[C@@H]2O)C[C@@H]2O[C@](O)(C[C@@H](O)C[C@@H](O)[C@H](O)CC[C@@H](O)C[C@@H](O)CC(=O)O[C@H]1C)C[C@H](O)[C@H]2C(=O)O` the IC50 was 0.21 µg/mL (Leishmania donovani; parasite growth; amastigote).
With `O=C(N/N=C1\C(=O)N(Cc2ccccc2)c2ccc(Cl)cc21)c1cc2ccccc2[nH]1` the IC50 was 1.77 µM (A549; cell growth or viability, imaging; 24 h).
`COC(=O)C(Cc1ccccc1)n1c(C)nc2c(N)nc(=O)[nH]c21` (stereo not drawn) has an IC50 of 0.34 µM (unidentified influenza virus; viral replication; A549, H1N1 PR8; 24 h).
With `CCC1(c2ccc(N)cc2)CCC(=O)NC1=O` (stereo not drawn) the IC50 was over 50 µM (PC-3; cell growth or viability, CCK-8; 48 h).
For `Cc1nc2c(N)nc(=O)[nH]c2n1C(Cc1ccccc1)C(=O)O` (stereo not drawn), the IC50 was 0.52 µM (unidentified influenza virus; viral replication; A549, H1N1 PR8; 24 h).
The IC50 of `O=C(NCCCNc1c2c(nc3ccccc13)CCCC2)c1ccccc1O` is reported as 27.7 µM (ABTS scavenging; 1 h).
For `Cc1nc2c(N)nc(=O)[nH]c2n1CC(=O)O`, the IC50 was 0.039 µM (unidentified influenza virus; viral replication; A549, H1N1 PR8; 24 h).
The inhibition of `Oc1c(Cl)cc(Cl)c(Cl)c1Cc1c(O)c(Cl)cc(Cl)c1Cl` is reported as about 70% (Betapolyomavirus hominis; viral replication, inhibitor, qPCR; Vero; 30 µM, 5 days).
With `Cc1cc(C(C)(C)C)c(O)c(C(C)(C)C)c1` the IC50 was 0.08 µM (ABTS scavenging, absorbance; 5 min).
`Cc1nc2c(N)nc(N)nc2n1C(Cc1ccccc1)C(=O)O` (stereo not drawn) gave an IC50 of 0.21 µM (unidentified influenza virus; viral replication; A549, H1N1 PR8; 24 h).
With `CCOC(=O)c1c([C@@H]2C[C@H]2c2ccccc2)n(C)c2ccc(O)cc12` (relative stereo) the MIC50 was over 100 µg/mL (Punta Toro virus; cytopathic effect).
With `CC(C)(C)OC(=O)N1CCN(c2ccc(-c3cnc4c(c3)c(C(=O)c3ccc(F)cc3)cn4CC3CC3)cn2)CC1` the viability was 79.8% (A549; cell growth or viability, MTT; 10 µM, 48 h).
With `CC(C)=CCC/C(C)=C/COc1cc(O)cc(O)c1C(=O)c1ccccc1` the IC50 was 3750 µM (ABTS scavenging).
With `Cc1ccc(CN2C(=O)/C(=N\NC(=O)c3cc4ccccc4[nH]3)c3ccccc32)cc1` the inhibition was 91.9% (A549; cell growth or viability; 30 µM).
For `Cc1c(C)c2c(c(C)c1O)CCC(C)(C(=O)O)O2` (stereo not drawn), the IC50 was 20.1 µM (ABTS scavenging; 1 h).
With `Cc1nc2c(N)nc(N)nc2n1CC(=O)O` the IC50 was 0.526 µM (unidentified influenza virus; viral replication; A549, H1N1 PR8; 24 h).
`COc1ccc(O)c(C(C)(C)C)c1` has an IC50 of 5.07 µg/mL (ABTS scavenging).
`Nc1ncnc2c([C@@H]3N[C@H](CO)[C@@H](O)[C@H]3O)c[nH]c12` has an inhibition of 100% (unidentified influenza virus; viral replication, inhibitor; MDCK; 29.6 µM).
For `CC(C)(C)OC(=O)N1CCN(c2cc(-c3cnc4[nH]cc(C(=O)c5ccc(F)cc5)c4c3)ccn2)CC1`, the viability was 84.2% (A549; cell growth or viability, MTT; 10 µM, 48 h).
With `COc1cc(Nc2nc(C#N)cc3c(-c4ccccc4)n[nH]c23)cc(OC)c1OC` the IC50 was 4.3 µM (PC-3; cell growth or viability, MTS; 48 h).
With `CC(C)(C)OC(=O)N1CCN(c2ccc(-c3cnc4[nH]cc(C(=O)c5cccc(F)c5)c4c3)cn2)CC1` the viability was 93.7% (A549; cell growth or viability, MTT; 10 µM, 48 h).
With `N=C(N)c1ccc(OCCCCCOc2ccc(C(=N)N)cc2)cc1` the IC90 was 9 µg/mL (≈ 26.4 µM) (Leishmania donovani; parasite growth; amastigote).
